Results from paper PMC10874764 (Chinese Herbal Medicines, 2023).
Where two headings read alike, the source gives them in different places.

What was measured:
[1] = Pharmacokinetics of five components in control; type: in vivo, SD rats; settings: for AUC / AUC(0-t) / Cmax / MRT last / half-life / Tmax: male, SD, rat, plasma, po, 1.5 mL/200 g, n = 6; for AUC: AUC(0−i); for MRT last: MRT0−t
Summary of the method: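 Male SD rats (8-week-old, 200–220 g), four groups (n = 6). Acute liver injury induced by intraperitoneal 50% CCl4 in olive oil at 3 mL/kg; controls received olive oil; fasted with water. After 12 h, single intragastric decoction at 1.5 mL/200 g. Tail-vein blood taken at 0–12 h into heparin. HPLC-MS/MS with internal standard; compartment-model fit for AUC, Cmax, Tmax, T1/2 and MRT.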

[2] = type: in vivo, SD rats; settings: male, SD, rat, plasma, po, 1.5 mL/200 g
[3] = Stability of each chemical component in rat plasma; type: in vitro ADME
Summary of the method: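 Blank rat plasma was spiked at 10, 100 and 500 ng/mL and held at room temperature for 24 h, at 4 °C for 14 d, or frozen at −20 °C for 15 d. Six samples per level were assayed by HPLC-MS/MS against 1,8-dihydroxyanthraquinone internal standard. Calibration ran 5–1 000 ng/mL, with analyte/IS ratio fitted by 1/x-weighted least squares.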

[4] = RhRR of control group, single oral 1.5 mL/200 g RhRR decoction
[5] = RhRR-EuS of control group, single oral 1.5 mL/200 g RhRR-EuS decoction
[6] = T1/2, RhRR-EuS of control group, single oral 1.5 mL/200 g RhRR-EuS decoction
[7] = 10 ng/mL, room temperature for 24 h
[8] = 100 ng/mL, room temperature for 24 h
[9] = 100 ng/mL, −20 °C free for 15 d
[10] = 500 ng/mL, room temperature for 24 h
[11] = 500 ng/mL, −20 °C free for 15 d

Row | AUC [1, 4] [ng·h/mL] | AUC [1, 5] [ng·h/mL] | AUC(0-t) [1, 4] [ng·h/mL] | AUC(0-t) [1, 5] [ng·h/mL] | Cmax [1, 4] [ng/mL] | Cmax [1, 5] [ng/mL] | MRT last [1, 4] [h] | MRT last [1, 5] [h] | half-life [1, 6] [h] | Tmax [1, 4] [h] | Tmax [2] [h] | Stability S [3, 7] [%] | Stability S ([3]; 10 ng/mL, −4 °C for 14 d) [%] | Stability S ([3]; 10 ng/mL, −20 °C free for 15 d) [%] | Stability S [3, 8] [%] | Stability S ([3]; 100 ng/mL, −4 °C for 14 d) [%] | Stability S [3, 9] [%] | Stability S [3, 10] [%] | Stability S ([3]; 500 ng/mL, −4 °C for 14 d) [%] | Stability S [3, 11] [%] | SMILES | further results
1 | 738 | 489 | 474 | 443 | 101 | 124 | 11.9 | 5.78 | 3.04 | 2 | 2 | 99.60 | 107 | 88.6 | 88.50 | 112 | 84.3 | 98.50 | 98.30 | 85.6 | O=C1c2cccc(O)c2C(=O)c2c(O)cc(CO)cc21 [Ae, Aloe emodin] | Tmax [1, 5]: 0.5 h
2 | 712 | 763 | 662 | 739 | 164 | 170 | 5.33 | 5.64 | 1.31 | 1 | 0.5 | 114 | 99.70 | 105.40 | 105 | 103 | 102.30 | 90.40 | 96.30 | 99.50 | Cc1cc(O)c2c(c1)C(=O)c1cccc(O)c1C2=O [Ch, Chrysophanol] | half-life ([1]; T1/2, RhRR of control group, single oral 1.5 mL/200 g RhRR decoction): 3.64 h
3 | 94.1 | 154 | 67.7 | 68.3 | 11.2 | 16.4 | 9.3 | 18.3 | 11.4 | 0.5 |  | 104.60 | 105 | 98.50 | 110.40 | 108 | 108.40 | 99.60 | 89.90 | 106 | Cc1cc(O)c2c(c1)C(=O)c1cc(O)cc(O)c1C2=O [Em, Emodin] | 
4 | 414 | 243 | 136 | 136 | 54.4 | 58.6 | 37.3 | 14.7 | 10.9 |  | 0.25 | 103 | 99.50 | 105 | 105 | 102 | 100.6 | 90.50 | 96.70 | 95.3 | COc1cc(O)c2c(c1)C(=O)c1cc(C)cc(O)c1C2=O [Ph, Physcion] | Tmax [1, 5]: 0.25 h
5 | 1670 | 1720 | 1440 | 1600 | 434 | 455 | 6.31 | 5.44 | 1.84 |  | 8 | 106.20 | 95.90 | 109.40 | 112.30 | 94.60 | 95.30 | 89.40 | 85.40 | 100.40 | O=C(O)c1cc(O)c2c(c1)C(=O)c1cccc(O)c1C2=O [Rh, Rhein] | Bioavailability among the five components ([1]; all groups (control and model rats, oral RhRR or RhRR-EuS decoction)): highest
